# Assay results as given in ChEMBL document CHEMBL2177098, “Synthesis and evaluation of novel ¹⁸F labeled 2-pyridinylbenzoxazole and 2-pyridinylbenzothiazole derivatives as ligands for positron emission tomography (PET) imaging of β-amyloid plaques” (J Med Chem, 2012).
# Legend:
# Blood [1] = experiment: Drug uptake in ICR mouse blood at 370 kBq/100 ul, iv at 2 mins by gamma-counting analysis; type: ADME, organism-based; settings: in vivo
# Method in brief: (§1)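 Male ICR mice (5 weeks, about 20 g) got 18F tracer in saline (370 KBq per 100 μL) via tail vein; n = 5 per time point, killed at 2, 10, 30, 60 min. Organs weighed and γ-counted; percent dose per gram wet tissue from comparison with diluted injectate aliquots.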
# Spleen [2] = experiment: Drug uptake in ICR mouse spleen at 370 kBq/100 ul, iv at 30 mins by gamma-counting analysis; type: ADME, organism-based; settings: in vivo, 0.5 h; method in brief: as §1
# Stomach [3] = experiment: Drug uptake in ICR mouse stomach assessed per organ at 370 kBq/100 ul, iv at 10 mins by gamma-counting analysis; type: ADME, organism-based; settings: in vivo
# Method in brief: (§2)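 Male ICR mice (5 weeks, about 20 g) got 18F tracer in saline (370 KBq per 100 μL) via tail vein; n = 5 per time point, killed at 2, 10, 30, 60 min. Organs removed and γ-counted against diluted injectate; expressed as % injected dose per organ.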
# [4] = Displacement of [125I]-IMPY from amyloid beta (1 to 42) fibrils after 2 hrs by gamma-counting analysis
# Method in brief: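 Competition binding with aggregated Aβ1-42 fibrils and [125I]IMPY (60000−100000 cpm/100 μL) in 0.05% BSA (1 mL total); inhibitors 10⁻⁴−10^−8.5 M in ethanol. Incubated 37 °C for 2 h, then GF/B vacuum filtration with PBS (0.02 M, pH 7.4) washes and γ counting. Three repeats; IC50 converted to Ki by Cheng−Prusoff.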
# Brain [5] = experiment: Drug uptake in ICR mouse brain at 370 kBq/100 ul, iv at 10 mins by gamma-counting analysis; type: ADME, organism-based; settings: in vivo; method in brief: as §1
# Lung [6] = experiment: Drug uptake in ICR mouse lung at 370 kBq/100 ul, iv at 30 mins by gamma-counting analysis; type: ADME, organism-based; settings: in vivo, 0.5 h; method in brief: as §1
# Bone [7] = experiment: Drug uptake in ICR mouse bone at 370 kBq/100 ul, iv at 2 mins by gamma-counting analysis; type: ADME, organism-based, Bone element; settings: in vivo; method in brief: as §1
# Bone [8] = experiment: Drug uptake in ICR mouse bone at 370 kBq/100 ul, iv at 10 mins by gamma-counting analysis; type: ADME, organism-based, Bone element; settings: in vivo; method in brief: as §1
# Heart [9] = experiment: Drug uptake in ICR mouse heart at 370 kBq/100 ul, iv at 30 mins by gamma-counting analysis; type: ADME, organism-based; settings: in vivo, 0.5 h; method in brief: as §1
# Stomach [10] = experiment: Drug uptake in ICR mouse stomach assessed per organ at 370 kBq/100 ul, iv at 30 mins by gamma-counting analysis; type: ADME, organism-based; settings: in vivo, 0.5 h; method in brief: as §2
# Brain [11] = experiment: Drug uptake in ICR mouse brain at 370 kBq/100 ul, iv at 2 mins by gamma-counting analysis; type: ADME, organism-based; settings: in vivo; method in brief: as §1
# Kidney [12] = experiment: Drug uptake in ICR mouse kidney at 370 kBq/100 ul, iv at 10 mins by gamma-counting analysis; type: ADME, organism-based; settings: in vivo; method in brief: as §1
# Blood [13] = experiment: Drug uptake in ICR mouse blood at 370 kBq/100 ul, iv at 30 mins by gamma-counting analysis; type: ADME, organism-based; settings: in vivo, 0.5 h; method in brief: as §1
# Blood [14] = experiment: Drug uptake in ICR mouse blood at 370 kBq/100 ul, iv at 60 mins by gamma-counting analysis; type: ADME, organism-based; settings: in vivo, 1 h; method in brief: as §1
# Kidney [15] = experiment: Drug uptake in ICR mouse kidney at 370 kBq/100 ul, iv at 60 mins by gamma-counting analysis; type: ADME, organism-based; settings: in vivo, 1 h; method in brief: as §1
# Heart [16] = experiment: Drug uptake in ICR mouse heart at 370 kBq/100 ul, iv at 2 mins by gamma-counting analysis; type: ADME, organism-based; settings: in vivo; method in brief: as §1
# Liver [17] = experiment: Drug uptake in ICR mouse liver at 370 kBq/100 ul, iv at 2 mins by gamma-counting analysis; type: ADME, organism-based; settings: in vivo; method in brief: as §1
# Intestine [18] = experiment: Drug uptake in ICR mouse intestine assessed per organ at 370 kBq/100 ul, iv at 60 mins by gamma-counting analysis; type: ADME, organism-based; settings: in vivo, 1 h; method in brief: as §2
# Spleen [19] = experiment: Drug uptake in ICR mouse spleen at 370 kBq/100 ul, iv at 10 mins by gamma-counting analysis; type: ADME, organism-based; settings: in vivo; method in brief: as §1
# Liver [20] = experiment: Drug uptake in ICR mouse liver at 370 kBq/100 ul, iv at 30 mins by gamma-counting analysis; type: ADME, organism-based; settings: in vivo, 0.5 h; method in brief: as §1
# Stomach [21] = experiment: Drug uptake in ICR mouse stomach assessed per organ at 370 kBq/100 ul, iv at 60 mins by gamma-counting analysis; type: ADME, organism-based; settings: in vivo, 1 h
# Method in brief: (§3)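 Normal male ICR mice (5 weeks, about 20 g) received the ¹⁸F tracer in saline (370 KBq per 100 μL) by tail-vein injection. Groups of n = 5 were killed at 2, 10, 30 and 60 min. Organs were removed, weighed and γ-counted against diluted aliquots of the injectate, giving % dose per gram. Stomach and intestine were expressed per organ. The brain ratio is 2 min/60 min uptake. Values are mean ± SD.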
# Stomach [22] = experiment: Drug uptake in ICR mouse stomach assessed per organ at 370 kBq/100 ul, iv at 2 mins by gamma-counting analysis; type: ADME, organism-based; settings: in vivo; method in brief: as §2
# Blood [23] = experiment: Drug uptake in ICR mouse blood at 370 kBq/100 ul, iv at 10 mins by gamma-counting analysis; type: ADME, organism-based; settings: in vivo; method in brief: as §1
# [24] = n-Octanol-PBS buffer partition coefficient, log D of the compound at 1.5 MBq after 3 mins at pH 7.4; type: physicochemical
# Method in brief: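 The tracer was partitioned between n-octanol and PBS by vortexing for 3 min at room temperature, then centrifuged for 5 min at 3000 rpm. Samples of the octanol (50 μL) and aqueous (500 μL) layers were counted. log D is the log of the octanol/PBS counts-per-gram ratio. The octanol layer was repartitioned until values were consistent. Measured in triplicate and repeated three times.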
# Spleen [25] = experiment: Drug uptake in ICR mouse spleen at 370 kBq/100 ul, iv at 2 mins by gamma-counting analysis; type: ADME, organism-based; settings: in vivo; method in brief: as §1
# Lung [26] = experiment: Drug uptake in ICR mouse lung at 370 kBq/100 ul, iv at 10 mins by gamma-counting analysis; type: ADME, organism-based; settings: in vivo; method in brief: as §1
# Brain [27] = experiment: Ratio of drug uptake in brain at 2 mins to drug uptake in brain at 60 mins in ICR mouse at 370 KBq/100 ul, iv; type: ADME, organism-based; settings: in vivo; method in brief: as §3
# Heart [28] = experiment: Drug uptake in ICR mouse heart at 370 kBq/100 ul, iv at 10 mins by gamma-counting analysis; type: ADME, organism-based; settings: in vivo; method in brief: as §1
# Liver [29] = experiment: Drug uptake in ICR mouse liver at 370 kBq/100 ul, iv at 60 mins by gamma-counting analysis; type: ADME, organism-based; settings: in vivo, 1 h; method in brief: as §1
# Spleen [30] = experiment: Drug uptake in ICR mouse spleen at 370 kBq/100 ul, iv at 60 mins by gamma-counting analysis; type: ADME, organism-based; settings: in vivo, 1 h; method in brief: as §1
# Intestine [31] = experiment: Drug uptake in ICR mouse intestine assessed per organ at 370 kBq/100 ul, iv at 10 mins by gamma-counting analysis; type: ADME, organism-based; settings: in vivo; method in brief: as §2
# Brain [32] = experiment: Drug uptake in ICR mouse brain at 370 kBq/100 ul, iv at 60 mins by gamma-counting analysis; type: ADME, organism-based; settings: in vivo, 1 h; method in brief: as §1
# Heart [33] = experiment: Drug uptake in ICR mouse heart at 370 kBq/100 ul, iv at 60 mins by gamma-counting analysis; type: ADME, organism-based; settings: in vivo, 1 h; method in brief: as §1
# Intestine [34] = experiment: Drug uptake in ICR mouse intestine assessed per organ at 370 kBq/100 ul, iv at 2 mins by gamma-counting analysis; type: ADME, organism-based; settings: in vivo; method in brief: as §2
# Lung [35] = experiment: Drug uptake in ICR mouse lung at 370 kBq/100 ul, iv at 2 mins by gamma-counting analysis; type: ADME, organism-based; settings: in vivo; method in brief: as §1
# Bone [36] = experiment: Drug uptake in ICR mouse bone at 370 kBq/100 ul, iv at 60 mins by gamma-counting analysis; type: ADME, organism-based, Bone element; settings: in vivo, 1 h; method in brief: as §1
# Brain [37] = experiment: Drug uptake in wild type C57BL6 mouse brain at 370 KBq/100 ul after 1 hr by autoradiographic analysis; type: ADME, tissue-based; settings: in vitro
# Method in brief: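 Paraffin brain sections from 12-month-old male control C57BL6 mice were deparaffinized through xylene and graded ethanol, then held in PBS (0.2 M, pH 7.4) for 30 min. They were incubated with the ¹⁸F tracer (370 KBq per 100 μL) for 1 h at room temperature. Sections were washed in 40% EtOH, rinsed with water for 1 min, dried, and exposed to a phosphor plate for 2 h. The same sections were then stained with thioflavin S.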
# Bone [38] = experiment: Drug uptake in ICR mouse bone at 370 kBq/100 ul, iv at 30 mins by gamma-counting analysis; type: ADME, organism-based, Bone element; settings: in vivo, 0.5 h; method in brief: as §1
# Brain [39] = experiment: Drug uptake in ICR mouse brain at 370 kBq/100 ul, iv at 30 mins by gamma-counting analysis; type: ADME, organism-based; settings: in vivo, 0.5 h; method in brief: as §1
# Lung [40] = experiment: Drug uptake in ICR mouse lung at 370 kBq/100 ul, iv at 60 mins by gamma-counting analysis; type: ADME, organism-based; settings: in vivo, 1 h; method in brief: as §1
# Kidney [41] = experiment: Drug uptake in ICR mouse kidney at 370 kBq/100 ul, iv at 2 mins by gamma-counting analysis; type: ADME, organism-based; settings: in vivo; method in brief: as §1
# Kidney [42] = experiment: Drug uptake in ICR mouse kidney at 370 kBq/100 ul, iv at 30 mins by gamma-counting analysis; type: ADME, organism-based; settings: in vivo, 0.5 h; method in brief: as §1
# Intestine [43] = experiment: Drug uptake in ICR mouse intestine assessed per organ at 370 kBq/100 ul, iv at 30 mins by gamma-counting analysis; type: ADME, organism-based; settings: in vivo, 0.5 h; method in brief: as §2
# Liver [44] = experiment: Drug uptake in ICR mouse liver at 370 kBq/100 ul, iv at 10 mins by gamma-counting analysis; type: ADME, organism-based; settings: in vivo; method in brief: as §1
compound,measurement,setting,value
CN(C)c1ccc(-c2nc3ccc(OCCOCCOCC[18F])cc3s2)cn1,Drug uptake,Blood [1],9.79 % ID/g
same,Drug uptake,Spleen [2],2.59 % ID/g
same,Drug uptake,Stomach [3],8.98 %ID
same,Ki,[4],5.8 nM
same,Drug uptake,Brain [5],2.64 % ID/g
same,Drug uptake,Lung [6],3.28 % ID/g
same,Drug uptake,Bone [7],1.86 % ID/g
same,Drug uptake,Bone [8],0.95 % ID/g
same,Drug uptake,Heart [9],2.62 % ID/g
same,Drug uptake,Stomach [10],14.13 %ID
same,Drug uptake,Brain [11],3.26 % ID/g
same,Drug uptake,Kidney [12],5.45 % ID/g
same,Drug uptake,Blood [13],4.96 % ID/g
same,Drug uptake,Blood [14],3.79 % ID/g
same,Drug uptake,Kidney [15],3.01 % ID/g
same,Drug uptake,Heart [16],4.5 % ID/g
same,Drug uptake,Liver [17],12.9 % ID/g
same,Drug uptake,Intestine [18],26.66 %ID
same,Drug uptake,Spleen [19],2.97 % ID/g
same,Drug uptake,Liver [20],6.79 % ID/g
same,Drug uptake,Stomach [21],11.34 %ID
same,Drug uptake,Stomach [22],2.55 %ID
same,Drug uptake,Blood [23],5.44 % ID/g
same,logD at 0.05 h,[24],3.08
same,Drug uptake,Spleen [25],3.14 % ID/g
same,Drug uptake,Lung [26],4.59 % ID/g
same,Ratio,Brain [27],1.77
same,Drug uptake,Heart [28],3.3 % ID/g
same,Drug uptake,Liver [29],4.75 % ID/g
same,Drug uptake,Spleen [30],1.47 % ID/g
same,Drug uptake,Intestine [31],10.4 %ID
same,Drug uptake,Brain [32],1.84 % ID/g
same,Drug uptake,Heart [33],2.02 % ID/g
same,Drug uptake,Intestine [34],4.68 %ID
same,Drug uptake,Lung [35],6.69 % ID/g
same,Drug uptake,Bone [36],1.58 % ID/g
same,Drug uptake,Brain [37],Not Active
same,Drug uptake,Bone [38],1.64 % ID/g
same,Drug uptake,Brain [39],1.98 % ID/g
same,Drug uptake,Lung [40],2.33 % ID/g
same,Drug uptake,Kidney [41],6.82 % ID/g
same,Drug uptake,Kidney [42],3.88 % ID/g
same,Drug uptake,Intestine [43],19.57 %ID
same,Drug uptake,Liver [44],11.6 % ID/g
